Measurements reported in ChEMBL document CHEMBL1157283, “Cytotoxic xenia diterpenoids from the soft coral Xenia umbellata” (2006).
Converted amounts (≈) assume the structure as drawn.

Experiments:
[1] = system: HT-29; experiment: Cytotoxicity against human HT29 cells; assay type: functional, cell-based
How it was run: (§1)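 Human A549 (lung adenocarcinoma) and HT-29 (colon adenocarcinoma) cells were obtained from ATCC. In vitro cytotoxicity was measured on the cultured cells.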

[2] = system: A549; experiment: Cytotoxicity against human A549 cells; assay type: functional, cell-based; how it was run: as §1
[3] = system: P388; experiment: Cytotoxicity against mouse P388 cells; assay type: functional; conditions: read-out: ED50 (the source's name)

| Structure (SMILES) | Activity [1] | Activity [2] | EC50 [3] |
| --- | --- | --- | --- |
| C=C1CC[C@@H]2O[C@@]2(C)CC[C@H]2[C@H]1C(=O)O[C@@]2(/C=C/C1OC1(C)C)CO (stereo partly drawn) | Not toxic | Not toxic |  |
| C=C1CC[C@@H]2O[C@@]2(C)CC[C@H]2[C@H]1C(=O)O[C@@]2(/C=C/C1OC1(C)C)COC(C)=O (stereo partly drawn) | Not toxic | Not toxic |  |
| C=C1C[C@@H](O)/C=C(\C)CC[C@@H]2/C(=C\C=C\C(C)(C)O)[C@@H](OC)O[C@H](OC)[C@@H]12 | Not toxic | Not toxic |  |
| CC(C)(O)/C=C/C=C(/C=O)[C@H]1CC[C@@]2(C)C[C@](O)(CC[C@H]2O)[C@@H]1C=O | Not toxic | Not toxic |  |
| CC(C)(O)/C=C/C=C1/COC(=O)[C@H]2C3=CC[C@@H](O)[C@@](C)(CC[C@H]12)C3 | Not toxic | Not toxic |  |
| C=C(C)C(O)C/C=C(/COC(C)=O)[C@H]1CC[C@@]2(C)C[C@](O)(CC[C@H]2O)[C@@H]1C(=O)OC (stereo partly drawn) [UMBELLACIN B] | Not toxic | Not toxic | 1.6 µg/mL (≈ 3.77 µM) |
| COC(=O)[C@@H]1[C@@H](/C(=C\CC(O)C(C)(C)O)COC(C)=O)CC[C@]2(C)[C@@H]3CC[C@]12CO3 (stereo partly drawn) [UMBELLACIN D] | Not toxic | Not toxic | 4.2 µg/mL (≈ 9.89 µM) |
| COC(=O)[C@H]1C2=CC[C@@H](O)[C@@](C)(CC[C@@H]1/C(=C\CC(O)C(C)(C)O)COC(C)=O)C2 (stereo partly drawn) [UMBELLACIN E] | Not toxic | Not toxic | 3.8 µg/mL (≈ 8.95 µM) |
| C=C1CC/C=C(\C)CC[C@H](/C(=C\CC(O)C(C)(C)O)COC(C)=O)[C@H]1C(=O)OC (stereo partly drawn) [UMBELLACIN F] | Not toxic | Not toxic | 3.7 µg/mL (≈ 9.06 µM) |
| C=C1CC[C@@H]2O[C@@]2(C)CC[C@H](/C(=C\CC(O)C(C)(C)O)COC(C)=O)[C@H]1C(=O)OC (stereo partly drawn) [UMBELLACIN H] | Not toxic | Not toxic | 3.4 µg/mL (≈ 8.01 µM) |
| COC(=O)[C@@H]1[C@@H](/C(=C\CC(O)C(C)(C)O)COC(C)=O)CC[C@@]2(C)C[C@]1(O)CC[C@H]2O (stereo partly drawn) [UMBELLACIN I] | Not toxic | Not toxic | 3.6 µg/mL (≈ 8.13 µM) |
